Source: ChEMBL document CHEMBL4680120, “Novel anti-Alzheimer phenol-lipoyl hybrids: Synthesis, physico-chemical characterization, and biological evaluation” (Eur J Med Chem, 2020)
Converted amounts (≈) assume the structure as drawn. The source made the active and inactive calls. No cut-off for these calls is given here.

How the values were obtained:
SH-SY5Y [1] = experiment: Neuroprotective activity against amyloid beta (1 to 42)-induced apoptosis in human SH-SY5Y cells assessed as late apoptotic cells at IC50 measured after 48 hrs by Annexin-V/Propidium iodide staining based flow cytometry (reference value: 33.72%); assay type: functional
SH-SY5Y [2] = experiment: Neuroprotective activity against amyloid beta (1 to 42)-induced apoptosis in human SH-SY5Y cells assessed as necrotic cells at IC50 measured after 48 hrs by Annexin-V/Propidium iodide staining based flow cytometry (reference value: 6.99%); assay type: functional
Erythrocyte [3] = experiment: Cytoprotective activity against H2O2-induced oxidative damage in human RBC assessed as recovery of H2O2-induced cell death at 50 to 100 uM measured after 72 hrs by LDH release assay relative to control; assay type: functional; details: dose 50-100 µM
In short: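 Heparinised human whole blood cultured in phytohemagglutinin-containing chromosome medium and co-incubated with hybrids and H2O2 at 37C for 72 h. LDH released into the culture medium was measured with a commercial kit. Triton X-100 served as positive control, with untreated cultures as reference. Cytoprotection was expressed as viability relative to control.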

Erythrocyte [4] = experiment: Cytoprotective activity against H2O2-induced oxidative damage in human RBC assessed as restoration of antioxidant activity at 50 uM measured after 72 hrs by TAC assay relative to control; assay type: functional
[5] = Stability in simulated gastric fluid at pH 1.2 assessed as relative difference measured after 60 mins in presence of pepsin by HPLC analysis; assay type: ADME; details: isolated protein, pH 1.2, 1 h
In short: (§1)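 Incubation in simulated gastric fluid (pH 1.2, pepsin) or simulated intestinal fluid (pH 6.8, pancreatin). Aliquots deproteinized with ice-cold acetonitrile, centrifuged at 4°C and 12000 rpm for 10 min, filtered, analyzed by HPLC. RD% = (Ci − Cf)/Ci × 100. Stable if RD < 5%. Means of three experiments.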

Erythrocyte [6] = experiment: Antioxidant activity in human RBC assessed as increase in total antioxidant capacity level up to 400 ug/ml measured after 72 hrs relative to control; assay type: functional; details: dose microg/ml <=400
SH-SY5Y [7] = experiment: Neuroprotective activity against amyloid beta (1 to 42)-induced toxicity in human SH-SY5Y cells assessed as increase in cell viability at 1 to 250 mg/l measured after 48 hrs by LDH release assay; assay type: functional, cell-based; details: dose 1-250 mg/L
In short: (§2)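 SH-SY5Y cells grown in DMEM/F12 with 10% FBS and differentiated with retinoic acid (10 μM), seeded at 1×10^4 per well and cultured 24 h. Cells were given hybrids at 1–250 mg/L with or without Aβ1-42 (20 μM) for 48 h. MTT (5 mg/mL) added for 4 h at 37°C, DMSO solubilization, read at 570/630 nm. LDH read at 450 nm. Five independent experiments.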

[8] = Stability in simulated intestinal fluid at pH 6.8 assessed as relative difference measured after 15 mins in presence of pancreatin by HPLC analysis; assay type: ADME; details: simulated gi fluid, pH 6.8, 0.25 h; in short: as §1
Erythrocyte [9] = experiment: Cytoprotective activity against H2O2-induced oxidative damage in human RBC assessed as recovery of H2O2-induced cell death at 50 to 100 uM measured after 72 hrs by MTT assay relative to control; assay type: functional; details: dose 50-100 µM
SH-SY5Y [10] = experiment: Neuroprotective activity against amyloid beta (1 to 42)-induced toxicity in human SH-SY5Y cells assessed as increase in cell viability at 1 to 250 mg/l measured after 48 hrs by MTT assay; assay type: functional, cell-based; details: dose 1-250 mg/L; in short: as §2
[11] = Stability in simulated intestinal fluid at pH 6.8 assessed as relative difference measured after 60 mins in presence of pancreatin by HPLC analysis; assay type: ADME; details: simulated gi fluid, pH 6.8, 1 h; in short: as §1
Erythrocyte [12] = experiment: Cytoprotective activity against H2O2-induced oxidative damage in human RBC assessed as increase in cell viability measured after 72 hrs by LDH release assay; assay type: functional, cell-based
In short: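 Heparinized whole blood cultured with phytohemagglutinin. Cells were co-incubated with 50 or 100 μM hybrid and H2O2 (25 μM). Viability was read by MTT: lymphocytes at 2×10^5 per well, MTT 4 h at 37°C, formazan dissolved in DMSO, absorbance 570 nm. LDH release was measured on 100 μL medium with a commercial kit. Results are relative to untreated control.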

SH-SY5Y [13] = experiment: Cytotoxicity against human SH-SY5Y cells assessed as reduction in cell viability at 1 to 250 mg/l measured after 48 hrs by MTT assay; assay type: cell-based; details: dose 1-250 mg/L; in short: as §2
[14] = Stability in simulated intestinal fluid at pH 6.8 assessed as relative difference measured after 30 mins in presence of pancreatin by HPLC analysis; assay type: ADME; details: simulated gi fluid, pH 6.8, 0.5 h; in short: as §1
Erythrocyte [15] = experiment: Cytoprotective activity against H2O2-induced oxidative damage in human RBC assessed as increase in cell viability measured after 72 hrs by MTT assay; assay type: functional, cell-based
[16] = Stability in simulated intestinal fluid at pH 6.8 assessed as relative difference measured after 120 mins in presence of pancreatin by HPLC analysis; assay type: ADME; details: simulated gi fluid, pH 6.8, 2 h; in short: as §1
Erythrocyte [17] = experiment: Cytoprotective activity against H2O2-induced oxidative damage in human RBC assessed as restoration of antioxidant activity measured after 72 hrs by TAC assay; assay type: functional, cell-based
[18] = Stability in simulated gastric fluid at pH 1.2 assessed as relative difference measured after 15 mins in presence of pepsin by HPLC analysis; assay type: ADME; details: isolated protein, pH 1.2, 0.25 h; in short: as §1
[19] = Stability in human plasma assessed as observed rate constant by HPLC analysis; assay type: ADME, cell-free
In short: (§3)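 Compound stock added to human plasma pre-warmed to 37°C and diluted with 0.02 M phosphate buffer (pH 7.4) to 80% plasma. 100 μL samples taken over time, quenched with 200 μL cold acetonitrile, centrifuged, and supernatant analyzed by HPLC. t½ and kobs are means of three experiments.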

SH-SY5Y [20] = experiment: Neuroprotective activity against amyloid beta (1 to 42)-induced apoptosis in human SH-SY5Y cells assessed as early apoptotic cells at IC50 measured after 48 hrs by Annexin-V/Propidium iodide staining based flow cytometry (reference value: 0.74%); assay type: functional
[21] = Stability in simulated gastric fluid at pH 1.2 assessed as relative difference measured after 30 mins in presence of pepsin by HPLC analysis; assay type: ADME; details: isolated protein, pH 1.2, 0.5 h; in short: as §1
Erythrocyte [22] = experiment: Cytoprotective activity against H2O2-induced oxidative damage in human RBC assessed as restoration of antioxidant activity at 100 uM measured after 72 hrs by TAC assay relative to control; assay type: functional
[23] = Stability in simulated intestinal fluid at pH 6.8 assessed as relative difference measured after 180 mins in presence of pancreatin by HPLC analysis; assay type: ADME; details: simulated gi fluid, pH 6.8, 3 h; in short: as §1
[24] = Solubility of compound in water by HPLC analysis; assay type: physicochemical
[25] = Half life in human plasma by HPLC analysis; assay type: ADME, cell-free; in short: as §3

COc1ccc(/C=C/C(=O)OCCOCCNC(=O)CCCCC2CCSS2)cc1OC (stereo not given)
Activity (SH-SY5Y [1]): 15.39% | Activity (SH-SY5Y [2]): 1.6% | Activity (Erythrocyte [3]): 0.4% | Activity (Erythrocyte [4]): 12.5% | fold change (FC) [5]: 30.76% | Activity (Erythrocyte [6]): 2% | Activity (SH-SY5Y [7]): Active | fold change (FC) [8]: 12.01% | Activity (Erythrocyte [9]): 0.5% | Activity (SH-SY5Y [10]): Active | fold change (FC) [11]: 27.2% | Activity (Erythrocyte [12]): Dose-dependent effect | Activity (SH-SY5Y [13]): Non-Toxic | fold change (FC) [14]: 21.06% | Activity (Erythrocyte [15]): Dose-dependent effect | fold change (FC) [16]: 31.38% | Activity (Erythrocyte [17]): Dose-dependent effect | fold change (FC) [18]: 5.6% | K [19]: 0.042 h⁻¹ | Activity (SH-SY5Y [20]): 2.85% | fold change (FC) [21]: 7.35% | Activity (Erythrocyte [22]): 29.2% | fold change (FC) [23]: 40.3% | solubility [24]: 10 µg/mL (≈ 20.7 µM) | half-life [25]: 17.2 h
